# Experimental data pooled from the literature.
# Protocols differ between the studies behind these lines.
# MPO: Myeloperoxidase (MPO, Homo sapiens, UniProt P05164)
# SLC6A2: Sodium-dependent noradrenaline transporter (SLC6A2, Homo sapiens, UniProt P23975)
SMILES,target,assay,system,conditions,quantity,value
NC/C(=C\F)COc1cccc(Cn2c(=S)[nH]c(=O)c3[nH]cnc32)c1,MPO,"enzyme activity, inhibitor, fluorescence",,1.4 nM,inhibition,17.2%
CCCCC[C@H](O)/C=C/[C@H]1C(=O)C[C@H](O)[C@@H]1C/C=C\CCCC(=O)O,"Prostaglandin D2 receptor (PTGDR, Homo sapiens, UniProt Q13258)","G protein activation, agonist, BRET",,,Emax,101%
COc1ccc2oc(-c3ccc4nc(N)oc4c3)c/c(=N\c3ccccc3NC(=O)CCN)c2c1,"Fibroblast growth factor receptor 1 (FGFR1, Homo sapiens, UniProt P11362)",binding,,1 µM,remaining binding,94%
CNc1nc(C#Cc2ccc(Cl)s2)nc2c1ncn2[C@H]1[C@H](O)[C@H](O)[C@]2(CC#N)C[C@H]12,SLC6A2,"transporter uptake, inhibitor, radiometric",HEK293,10 µM,inhibition,16%
CC(=O)N[C@H](CCCNC(=N)N)C(=O)N[C@H]1CSSC[C@@H](C(N)=O)NC(=O)[C@H](Cc2c[nH]c3ccccc23)NC(=O)[C@H](CCCNC(=N)N)NC(=O)[C@@H](Cc2ccccc2)NC(=O)[C@H](Cc2c[nH]cn2)NC(=O)[C@H](CCC(=O)O)NC1=O,"Melanocortin receptor 4 (MC4R, Homo sapiens, UniProt P32245)","cAMP, agonist",CHO-K1,,Emax,100%
C1=C/COCc2cc(ccc2OCCN2CCCC2)Nc2nccc(n2)-c2cccc(c2)COC/1,"Peripheral plasma membrane protein CASK (CASK, Homo sapiens, UniProt O14936)",binding,,0.1 µM,remaining binding,81%
COc1ccc(Cl)cc1-c1cc(=O)[nH]c(=S)n1CC(N)=O,MPO,"enzyme activity, inhibitor, fluorescence",,0.5556 µM,inhibition,87.6%
CCOC(=O)[C@@]12C[C@@H]1[C@@H](n1ccc3c(NCCCCc4ccccc4)nc(C#Cc4ccccc4)nc31)[C@H](O)[C@@H]2O,SLC6A2,"ligand displacement, radioligand",,10 µM,inhibition,81%
CCCCC(=O)Nc1ccc(-c2ccc3ncn(CCC)c(=O)c3c2)cn1,"Tyrosine-protein kinase Fgr (FGR, Homo sapiens, UniProt P09769)","binding, competition with immobilised ligand",,0.5 µM,remaining binding,100%
OC[C@@]12C[C@@H]1[C@@H](n1cnc3c(N[C@@H](C4CCC4)C4CC4)nc(C#Cc4ccc(Cl)s4)nc31)[C@H](O)[C@@H]2O,SLC6A2,"ligand displacement, radioligand",,10 µM,inhibition,90%
Cc1cc(O)c(-c2ccc([C@@H](C)CN(C)C)cc2)c2c1[nH]c(=O)c1sccc12,"Extracellular serine/threonine protein kinase FAM20C (FAM20C, Homo sapiens, UniProt Q8IXL6)","cell-free assay, inhibitor",,"0.1 µM, lysate",inhibition,-0.829%
CC(C)OCCn1c(=S)[nH]c(=O)c2[nH]ccc21,MPO,"enzyme activity, inhibitor",,0.68 µM,remaining activity,27.6%
N#CC[C@@]12C[C@@H]1[C@@H](n1cnc3c(NCCCCCc4ccccc4)nc(I)nc31)[C@H](O)[C@@H]2O,SLC6A2,"ligand displacement, radioligand",,10 µM,inhibition,4%
